The subject of experiment [1] is MDA-MB-231. Kind of experiment: Cytotoxicity against human MDA-MB-231 cells after 48 hrs by sulforhodamine B assay. It counts as functional. The settings on record: MDA-MB-231, 48 h. Put shortly:
(§1)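 Cells seeded at 5×10^3 per well in RPMI and allowed to attach for 18 h in drug-free medium. Samples were added in 3:7 DMSO/H2O, with highest concentration 100 µM, and exposed for 48 h. Cells were fixed with cold TCA at 4 °C for 60 min, stained with 0.4% SRB and solubilized in Tris. OD was read at 490 nm. GI50, TGI and LC50 came from automated analysis following the NCI protocol.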
(In SRB staining, fixed cells bind dye roughly in proportion to their protein.)

Experiment [2] relates to A549. The experiment can be described thus: Cytotoxicity against human A549 cells after 48 hrs by sulforhodamine B assay. It counts as functional. The settings on record: A549, 48 h. Put shortly:
as §1

Experiment [3] has as its system HT-29. Kind of experiment: Cytotoxicity against human HT-29 cells after 48 hrs by sulforhodamine B assay. It counts as functional. The settings on record: HT-29, 48 h. In short, it runs like this: as §1
Experiment [4] concerns HeLa. The experiment can be described thus: Inhibition of mitosis in human HeLa cells assessed as G2 checkpoint inhibition by ELISA. It counts as functional, cell-based. Put shortly: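 ELISA immunoassay in HeLa cells. Paclitaxel and vinblastine (each 1 µg/mL) were control inhibitors. Five fixed concentrations were tested (10, 2, 0.4, 0.08, 0.016 µg/mL). Inhibition and survival are given as % of controls.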
(In an ELISA, binding on a coated surface is turned into a signal by an enzyme label.)

Experiment [5] relates to MDA-MB-231. Kind of experiment: Inhibition of histone deacetylase expressed in human MDA-MB-231 cells. It is filed as cell-based. In short, it runs like this:
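Cell extracts from MDA-MB-231 breast carcinoma served as enzyme source. Trichostatin A at 250 nM was the reference inhibitor. Test concentrations were 10, 2, 0.4, 0.08 and 0.016 µg/mL. Data are % inhibition relative to controls.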

Experiment [6] concerns the target Epidermal growth factor receptor (Homo sapiens) (UniProt P00533). Kind of experiment: Inhibition of EGFR expressed in human HeLa cells at 10 ug/mL by AP1-luciferase reporter gene assay relative to control. It counts as cell-based. In short, it runs like this:
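AP1-luc stably transfected HeLa cells were grown in DMEM/10% FBS at 20,000 cells/well and set for 24 h. They were treated with 1% DMSO vehicle or compound (10, 2, 0.4, 0.08, 0.016 µg/mL) before stimulation with EGF at 25 ng/mL. Control inhibitor was AG-1478 at 20 µM. Survival was checked by calcein-AM (0.1 µM, 30 min, 37 °C), then luciferase read by luminescence. Values are % of control.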
(In general: A reporter such as luciferase makes a cellular process visible.)

The target of experiment [7] is Hypoxia-inducible factor 1-alpha (Homo sapiens) (UniProt Q16665). The experiment can be described thus: Inhibition of HIF1alpha expressed in human HeLa cells at 10 ug/mL by HIF1-luciferase reporter gene assay relative to control. It counts as cell-based. Put shortly: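 HIF1-luc stably transfected HeLa cells were plated at 20,000 cells/well and set for 24 h. They were pretreated 30 min with 1% DMSO vehicle or compound (10, 2, 0.4, 0.08, 0.016 µg/mL), then given 50 µM deferoxamine as hypoxia mimetic for 24 h. Survival was measured by calcein-AM fluorescence (0.1 µM, 30 min, 37 °C), followed by luciferase luminescence. Reported as % of control.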

Experiment [8] addresses T1, Catenin beta-1 (Homo sapiens) (UniProt P35222).
T1 sequence (whole entry): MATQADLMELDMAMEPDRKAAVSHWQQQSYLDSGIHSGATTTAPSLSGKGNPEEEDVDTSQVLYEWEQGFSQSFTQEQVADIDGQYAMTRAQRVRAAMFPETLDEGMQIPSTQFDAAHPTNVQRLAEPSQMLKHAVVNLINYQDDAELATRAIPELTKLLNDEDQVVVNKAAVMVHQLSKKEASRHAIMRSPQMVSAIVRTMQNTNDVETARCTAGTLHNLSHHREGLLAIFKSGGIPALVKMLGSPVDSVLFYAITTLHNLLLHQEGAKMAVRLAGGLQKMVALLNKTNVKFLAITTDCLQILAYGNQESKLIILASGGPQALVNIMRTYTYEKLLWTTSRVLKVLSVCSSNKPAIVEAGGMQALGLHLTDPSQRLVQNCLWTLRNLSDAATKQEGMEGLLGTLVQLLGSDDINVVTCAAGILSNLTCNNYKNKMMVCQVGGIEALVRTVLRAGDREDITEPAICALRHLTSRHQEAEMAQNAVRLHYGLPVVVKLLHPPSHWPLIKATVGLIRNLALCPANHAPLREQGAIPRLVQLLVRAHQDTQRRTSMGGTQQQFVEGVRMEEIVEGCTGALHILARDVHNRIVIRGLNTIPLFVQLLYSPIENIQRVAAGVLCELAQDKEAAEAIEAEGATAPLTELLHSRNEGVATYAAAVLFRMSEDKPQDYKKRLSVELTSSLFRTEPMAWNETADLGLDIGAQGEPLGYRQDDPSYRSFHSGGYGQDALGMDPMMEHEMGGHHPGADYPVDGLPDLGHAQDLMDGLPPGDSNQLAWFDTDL
Kind of experiment: Inhibition of beta-catenin expressed in human SW480 cells by luciferase reporter gene assay.

The mark [9] stands for this setting: read-out: LC50 (the source's name).

Structures are written as SMILES. Calls of active or inactive are those of the source. The rule behind the calls is not given here.

Sequence of Epidermal growth factor receptor (Homo sapiens) (P00533 whole entry): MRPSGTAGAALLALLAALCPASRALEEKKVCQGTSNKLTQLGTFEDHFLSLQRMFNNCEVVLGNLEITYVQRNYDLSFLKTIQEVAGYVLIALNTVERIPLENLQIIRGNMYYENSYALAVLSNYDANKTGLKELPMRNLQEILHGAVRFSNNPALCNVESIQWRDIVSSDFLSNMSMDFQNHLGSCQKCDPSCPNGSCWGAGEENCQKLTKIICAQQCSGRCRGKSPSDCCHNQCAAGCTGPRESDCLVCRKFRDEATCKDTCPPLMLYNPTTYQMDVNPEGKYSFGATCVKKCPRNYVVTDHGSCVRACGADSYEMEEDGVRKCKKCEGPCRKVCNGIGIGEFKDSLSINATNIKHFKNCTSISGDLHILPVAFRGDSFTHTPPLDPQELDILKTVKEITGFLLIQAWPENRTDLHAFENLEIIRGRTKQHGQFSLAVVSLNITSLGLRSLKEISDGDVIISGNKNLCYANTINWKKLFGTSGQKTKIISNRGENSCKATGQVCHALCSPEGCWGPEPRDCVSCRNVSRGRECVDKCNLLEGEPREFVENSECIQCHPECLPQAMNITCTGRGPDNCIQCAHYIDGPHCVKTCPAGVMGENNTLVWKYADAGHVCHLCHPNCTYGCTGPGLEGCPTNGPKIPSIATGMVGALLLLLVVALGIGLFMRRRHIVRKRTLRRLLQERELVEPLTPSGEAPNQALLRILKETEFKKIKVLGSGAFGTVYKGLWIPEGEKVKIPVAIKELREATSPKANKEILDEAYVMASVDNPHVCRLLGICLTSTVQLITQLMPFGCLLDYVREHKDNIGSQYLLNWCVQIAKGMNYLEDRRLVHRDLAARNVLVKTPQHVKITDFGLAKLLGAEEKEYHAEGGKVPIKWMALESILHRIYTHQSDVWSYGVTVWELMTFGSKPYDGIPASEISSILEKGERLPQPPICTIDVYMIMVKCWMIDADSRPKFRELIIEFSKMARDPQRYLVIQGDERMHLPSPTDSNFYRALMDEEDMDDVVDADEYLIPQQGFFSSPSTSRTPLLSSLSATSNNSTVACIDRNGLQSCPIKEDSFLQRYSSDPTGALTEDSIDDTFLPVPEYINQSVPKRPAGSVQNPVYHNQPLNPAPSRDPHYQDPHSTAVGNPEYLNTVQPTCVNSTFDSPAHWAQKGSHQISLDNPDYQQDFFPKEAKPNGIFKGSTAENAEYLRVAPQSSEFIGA
Sequence of Hypoxia-inducible factor 1-alpha (Homo sapiens) (Q16665 whole entry, looked up): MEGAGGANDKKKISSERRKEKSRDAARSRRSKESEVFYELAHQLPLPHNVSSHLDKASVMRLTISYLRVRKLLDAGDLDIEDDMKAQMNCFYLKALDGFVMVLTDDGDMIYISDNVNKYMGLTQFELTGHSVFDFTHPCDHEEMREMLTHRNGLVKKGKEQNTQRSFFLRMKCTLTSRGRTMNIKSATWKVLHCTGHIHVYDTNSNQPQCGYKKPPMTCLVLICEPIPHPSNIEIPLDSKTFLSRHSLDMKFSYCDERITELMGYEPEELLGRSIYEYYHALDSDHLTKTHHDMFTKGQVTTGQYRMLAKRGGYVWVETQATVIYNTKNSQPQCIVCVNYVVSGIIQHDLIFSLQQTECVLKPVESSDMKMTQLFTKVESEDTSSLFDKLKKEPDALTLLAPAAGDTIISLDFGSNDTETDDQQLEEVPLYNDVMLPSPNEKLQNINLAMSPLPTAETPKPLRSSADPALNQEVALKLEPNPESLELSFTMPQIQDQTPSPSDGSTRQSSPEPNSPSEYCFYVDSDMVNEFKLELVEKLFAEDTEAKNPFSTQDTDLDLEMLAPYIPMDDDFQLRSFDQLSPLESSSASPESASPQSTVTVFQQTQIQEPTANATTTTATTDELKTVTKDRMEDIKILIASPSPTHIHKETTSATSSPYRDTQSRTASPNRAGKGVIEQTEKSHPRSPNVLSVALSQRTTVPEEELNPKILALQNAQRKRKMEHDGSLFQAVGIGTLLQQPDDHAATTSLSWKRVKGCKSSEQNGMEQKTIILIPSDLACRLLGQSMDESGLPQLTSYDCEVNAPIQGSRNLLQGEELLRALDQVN

As usually defined, the GI50 is the concentration at which growth is held to half of that of the control. Low values mean more potent growth inhibition, high ones less potent growth inhibition. By TGI is commonly meant the concentration giving total growth inhibition. Broadly, the inhibition is the percentage by which the read-out fell short of the control. On to `COC(=O)[C@@H]1C[C@@]2(CC=C(C)C)c3ccccc3N3C(=N)C(C)(C)N1[C@H]32`, for which the values for the GI50 in experiment [1], in experiment [2] and in experiment [3] were 11 µM, 5.66 µM and 4.24 µM, respectively. Moreover, the TGI in experiment [1], in experiment [2] and in experiment [3] was 28.3 µM throughout. Besides, the CC50 in experiment [1] (setting [9]) and in experiment [2] (setting [9]) was 28.3 µM in each case. In addition, the LC50 (concentration killing 50% of cells) in experiment [3] is 28.3 µM. For the same compound, the result in experiment [4], in experiment [5] and in experiment [8] was inactive. Also, the inhibition in experiment [6] came to 0%; in experiment [7] it was 73%.

Source of the values: ChEMBL document CHEMBL1152234, “Synthesis and antitumoral evaluation of indole alkaloid analogues containing an hexahydropyrrolo[1',2',3':1,9a,9]imidazo[1,2-a]indole skeleton” (2008).
